# Source: PubChem
# Sampled rows, rich in hits. Any-hit rate of the full collection: about 4%.
# KCC2 mod = KCC2 cotransporter modulators, thallium flux, primary screen, cell-based, HEK293 KCC2, FluoZin-2 fluorescence, MLSMR | B-score of Tl+ flux slope (higher = more flux/activation; lower = inhibition) at 10 µM | KCC2 cells, thallium flux FluoZin-2 fluorescence | Solute carrier family 12 member 5 (Homo sapiens), Q9H2X9 | 190,000 compounds, 2.2% hits | AID 1456, 2008;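 active means thallium flux slope and its plate-corrected score both differing from the plate sample mean at a set confidence after two filtering rounds, in either direction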;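 further: slope of fluorescence scaled to starting intensity during 10 to 20 s after thallium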
# Target sequence (Q9H2X9 whole entry, looked up): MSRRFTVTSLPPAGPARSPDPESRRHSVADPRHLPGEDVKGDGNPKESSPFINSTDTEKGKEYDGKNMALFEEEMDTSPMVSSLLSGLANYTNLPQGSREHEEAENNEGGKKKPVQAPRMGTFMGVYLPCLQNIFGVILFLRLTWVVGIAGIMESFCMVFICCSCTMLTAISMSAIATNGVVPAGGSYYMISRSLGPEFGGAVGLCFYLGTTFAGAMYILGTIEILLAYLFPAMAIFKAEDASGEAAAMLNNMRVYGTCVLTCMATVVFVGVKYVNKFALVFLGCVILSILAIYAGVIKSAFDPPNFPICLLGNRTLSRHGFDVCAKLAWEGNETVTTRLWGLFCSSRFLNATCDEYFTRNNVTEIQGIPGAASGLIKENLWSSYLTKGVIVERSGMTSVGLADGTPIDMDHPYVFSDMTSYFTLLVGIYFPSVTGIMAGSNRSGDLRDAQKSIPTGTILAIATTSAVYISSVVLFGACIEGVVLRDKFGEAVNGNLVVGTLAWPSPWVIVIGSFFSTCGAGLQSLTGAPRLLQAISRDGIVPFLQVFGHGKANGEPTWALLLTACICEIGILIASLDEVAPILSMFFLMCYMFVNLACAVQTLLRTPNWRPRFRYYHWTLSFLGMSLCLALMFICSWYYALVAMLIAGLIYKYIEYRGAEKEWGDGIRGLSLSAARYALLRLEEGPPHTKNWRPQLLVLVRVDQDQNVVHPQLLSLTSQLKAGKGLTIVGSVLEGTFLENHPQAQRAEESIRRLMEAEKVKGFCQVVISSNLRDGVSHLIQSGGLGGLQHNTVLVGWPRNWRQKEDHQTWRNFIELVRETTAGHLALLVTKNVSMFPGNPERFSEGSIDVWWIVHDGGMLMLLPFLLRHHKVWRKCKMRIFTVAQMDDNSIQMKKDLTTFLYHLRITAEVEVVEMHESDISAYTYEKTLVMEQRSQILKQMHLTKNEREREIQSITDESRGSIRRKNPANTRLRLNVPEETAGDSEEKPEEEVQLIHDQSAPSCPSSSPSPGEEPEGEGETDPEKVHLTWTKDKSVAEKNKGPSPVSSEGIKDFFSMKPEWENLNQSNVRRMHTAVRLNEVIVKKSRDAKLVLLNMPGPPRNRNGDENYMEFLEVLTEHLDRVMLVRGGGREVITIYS
# bCat nuc transl = modulators of beta-catenin nuclear translocation, primary screen, imaging, HeLa cells, immunofluorescence, high-content. 190,000 compounds, 0.3% hits. AID 1665, 2009. nuclear translocation activity, % at 5 µM;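 active means nuclear translocation activity above 50% at 5 µM, with a well cell count of 50 or more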;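 further: per-cell ratio of nuclear to cytoplasmic median beta-catenin stain intensity; plate controls were DMSO negative control for no effect and GSK-3 inhibitor IX positive control for full effect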
#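 Assay system: human HeLa cells, native beta-catenin; doses: 5 µM primary, 0.02–20 µM confirmation; incubation: compound treatment 24 h, 37°C, 5% CO2; technique: fluorescence imaging of beta-catenin antibody stain plus DAPI; measure: % activation, nuclear-to-cytoplasmic median beta-catenin signal ratio per cell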
# WT yeast gro inh = growth inhibition of WT strain, primary screen, mitochondrial fusion inhibitor project, WT and mutant strains, chemical genetic. mitochondrial fusion phenotypic screen. inhibition, % at 10 µM. 190,000 compounds, 2.1% hits; in the data active means inhibition above about 58%; tested in S. cerevisiae
# Pf gametocyte = late stage P. falciparum gametocyte viability inhibitors, primary screen, ATP luminescence, HTS. 150,000 compounds, 0.065% hits. inhibition, % at 10.9 µM. P. falciparum stage V gametocytes, 24 h. AID 743093, 2013;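 active means inhibition above the mean plus 3 SD of compounds within the control limits, set per campaign, cut at about 38% in these data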;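 further: 0% = DMSO wells and 100% = medium only without gametocytes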
# MT stabilizer = microtubule stabilizers in HeLa cells, primary screen, imaging, high-content imaging; HeLa tubulin immunostaining HCS, 24 h; share of cells brighter than vehicle mean+2SD; % tubulin-high responders, % at 10 µM; 200,000 compounds, 0.83% hits;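 active means plate Z-score above 3 for both tubulin-high and condensed-nucleus cell shares, with cell loss under 80%, at 10 µM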;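 further: anti alpha tubulin signal scored within the nucleus-defined area of each cell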
# The depositor's hits bear a star; . = no result given; ! = a repeat was not active.
SMILES,KCC2 mod,bCat nuc transl,WT yeast gro inh,Pf gametocyte,MT stabilizer
CCCSc1ccc2nc(-c3ccccc3)cn2c1,0.24,0,70*,4,3
N#Cc1ccc(-c2cccs2)nc1SCc1cccnc1,-0.0017,135*,.,11,.
COc1ccc(S(=O)(=O)Nc2cc(C)ccc2OC)cc1C,0.26,.,2,-3,5
CC(C)c1nc2sc3c(SCCN(C)C)ncnc3c2c2c1CCC2,.,.,.,-15,.
COc1ccccc1Oc1ccc(S(=O)(=O)N2CCOCC2)cc1S(=O)(=O)N1CCOCC1,1.7,-2,9,.,2
Cc1ccccc1NC(=O)c1cc2c(C)nc3ccccc3c2o1,0.15,.,14,-15,2
CC[C@H](C)[C@H](NC(N)=O)C(=O)Nc1ccc(S(=O)(=O)NC(C)C)cc1,1.4,-1,.,-15,.
CCCc1nc2c(=O)n(C)c(=O)nc-2n(C)n1,.,3,64*,.,20*
O=S(=O)(C(=CNc1ccccc1)S(=O)(=O)c1ccccc1)c1ccccc1,0.045,-2,20,.,5
CC(=O)N1N=C(c2ccc(C)cc2)OC1c1ccc(Br)cc1 (stereo unspecified),0.61,0,63*,4,2
CCn1c(C)c(C2=CCN(S(=O)(=O)c3ccccc3)CC2)c2ccccc21,0.1,-5,-5,-2,3
O=C(Nc1cccc(Cl)c1)c1ccc2c(c1)SC1=NS(=O)(=O)CCN12,0.56,0,2,-4,1
CC1CCc2c(sc(NC(=O)CSc3ncn[nH]3)c2C#N)C1 (stereo unspecified),0.69,0,.,-2,.
COc1ccc(C(=O)CC(Nc2ccc([N+](=O)[O-])cc2)c2ccc(Cl)cc2)cc1 (stereo unspecified),.,2,31,.,2
COC(=O)Cn1ccc(N(C)C)c(C#N)c1=O,0.3,1,60*,-1,4
CC(C)[C@@H]1NC(=O)c2cc([N+](=O)[O-])cc(I)c2NCCCC[C@@H](C(=O)NC(CC(=O)O)C(N)=O)NC(=O)[C@H](CO)NC1=O (stereo partly specified),-0.21,.,4,.,2
CC(C)CCNC(=O)C1CCC(CNc2c(N3CCCC3)c(=O)c2=O)CC1 (stereo unspecified),0.26,-1,.,-25,.
CC(=O)Nc1ccccc1/C=C/c1ccc2c(C)ccc(O)c2n1,-1.3,-2,16,-27,3
COc1ccc([N+](=O)[O-])cc1NC(=O)C1CCCO1 (stereo unspecified),-1.1,.,-18,.,3
Cc1cc(C)cc(OCC(=O)Nc2ccc3c(c2)OCO3)c1,-0.005,1,9,8,1
CCCCCCCCC/C(=N\O)c1ccccn1,0.64,-1,74*,.,3
COc1ccc(CC(=O)Oc2ccc(F)cc2)cc1,.,.,.,0,.
COc1ccc(C/C(O)=C(\C#N)c2nc3ccccc3s2)cc1,-1.1,.,17,.,5
CC(C)(CO)Nc1nc(Cl)nc(NC2CCCCC2)n1,-0.15,0,.,-29,.
CCc1n[nH]c(=S)n1/N=C/c1ccc(-c2ccc(Br)cc2)o1,.,.,.,-25,.
SMILES,KCC2 mod,bCat nuc transl,WT yeast gro inh,Pf gametocyte,MT stabilizer
N#CCN1CCN(CC(=O)c2ccc(Br)cc2)CC1,0.047,0,.,1,.
Cc1c(C=O)c2ccccc2n1CC(=O)NC(C)c1ccccc1 (stereo unspecified),-0.42,1,-6,4,3
O=C(Nc1ccccc1)c1ccc(=O)n(Cc2ccc(F)c(F)c2)c1,.,0,10,9,4
COc1ccccc1NC(=O)c1ccc(-c2ccc(Br)cc2)o1,.,2,8,-8,39*
O=C(/C=C/c1ccc(O)c(O)c1)c1ccccc1O,-0.77,11,.,-24,.
CNC(=S)N1CCN(C(c2ccccc2)c2ccccc2)CC1,-1.4,0,70*,-1,2
O=C(CSCc1ccccc1)N=Nc1c(O)[nH]c2ccccc12,8.6*,0,10,-6,2
Cc1ccc(C(=O)NN2C(=O)/C(=C/c3cccn3C)SC2=S)cc1,-3.9,0,-9,11,1
O=C(CCc1ccccc1)Nc1ccc(Cl)cn1,-0.9,140*,-2,.,36*
O=C(Nc1nc(=S)ss1)c1c(F)cccc1F,-1.2,.,79*,-6,3
CCC(=O)Nc1cccc(C(=O)/C=C/c2cc(Br)ccc2OC)c1,-0.56,3,89*,.,16
N#Cc1c(-c2cccs2)nc(SCc2ccc(Cl)cc2)[nH]c1=O,-3.5*,1,-8,7,2
O=C1Nc2ccc(F)cc2C12Nc1ccccc1-c1nnc(SCc3ccccc3Cl)nc1O2 (stereo unspecified),.,-1,69*,.,2
Oc1ccccc1CNc1ccc(Br)cn1,20*,3,-2,.,3
O=C(c1ccccc1F)N1CCN(c2cccc(C(F)(F)F)c2)CC1,-1.3,1,20,11,2
CCCN1Cc2cccc(C(=O)NC(CC(=O)OCC)c3ccc(C)cc3)c2C1=O (stereo unspecified),-0.098,1,66*,-24,1
C/C(=N/NC(=O)CN1CCN(S(=O)(=O)c2ccc(Br)cc2)CC1)c1ccco1,0.64,-1,-4,.,3
CN1CCN(CCCNC(=O)c2ccc(/C=C3/Sc4ccccc4N(Cc4cccc(Cl)c4)C3=O)cc2)CC1,0.6,6,97*,-22,2
Brc1ccc(/C=N/Nc2ccc3ccccc3n2)cc1,0.58,-1,60*,.,2
CCOc1cc(-c2cc(-c3ccc(C)o3)nc(N)c2C#N)ccc1O,.,55*,14,9,21
COc1cccc(C(=O)N2N=C(c3ccccc3)CC2(O)C(F)(F)F)c1 (stereo unspecified),3.8,.,40,-10,4
Nc1c2c(=O)oc(-c3ccccc3)cc2nn1-c1ccccc1,.,.,22,-4,29*
O=S(Cc1cc(Sc2ccccc2)nc(-c2ccccc2)n1)c1ccccc1 (stereo unspecified),.,-3,59*,-17,2
CC(C)(C)C(=O)Cn1c(=N)n(Cc2ccccc2)c2ccccc21,1.4,-2,70*,.,3
O=C(Nc1ccc(Cl)cc1C(F)(F)F)C(Sc1nnc(-c2cccs2)o1)c1ccccc1 (stereo unspecified),0.89,33,24,4,14*
